pEC50, pKi: −log10 of the molar value. Calls of active or inactive are those of the source. No cut-off for these calls is given here.

What is called pEC50 is −log10 of the EC50, conventionally taken in molar units. By pKi is commonly meant the negative decadic logarithm of the Ki, by convention in mol/L. Low readings indicate a high Ki, high ones a low Ki.

Sequence of Beta-2 adrenergic receptor (Cavia porcellus, UniProt Q8K4Z4) (Q8K4Z4 whole entry): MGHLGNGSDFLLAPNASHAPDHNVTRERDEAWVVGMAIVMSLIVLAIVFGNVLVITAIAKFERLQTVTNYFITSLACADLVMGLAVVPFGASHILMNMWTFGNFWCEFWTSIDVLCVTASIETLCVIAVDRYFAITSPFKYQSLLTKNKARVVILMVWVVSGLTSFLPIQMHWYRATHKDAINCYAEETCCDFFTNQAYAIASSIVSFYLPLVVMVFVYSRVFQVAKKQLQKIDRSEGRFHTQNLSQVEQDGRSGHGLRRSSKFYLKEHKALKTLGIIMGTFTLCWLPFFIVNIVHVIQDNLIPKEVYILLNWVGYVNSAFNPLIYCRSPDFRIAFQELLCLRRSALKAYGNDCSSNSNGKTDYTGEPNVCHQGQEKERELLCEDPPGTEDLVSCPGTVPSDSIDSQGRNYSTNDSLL

One assay deals with T1, Beta-2 adrenergic receptor (Homo sapiens, UniProt P07550). Description: Agonist activity at human beta2 receptor in BEAS-2B cells assessed as cAMP accumulation by radioimmunoassay. The class given is functional, cell-based. (In general: Changes in cAMP serve as a functional read-out for many G protein-coupled receptors.)
T1 sequence (P07550 whole entry): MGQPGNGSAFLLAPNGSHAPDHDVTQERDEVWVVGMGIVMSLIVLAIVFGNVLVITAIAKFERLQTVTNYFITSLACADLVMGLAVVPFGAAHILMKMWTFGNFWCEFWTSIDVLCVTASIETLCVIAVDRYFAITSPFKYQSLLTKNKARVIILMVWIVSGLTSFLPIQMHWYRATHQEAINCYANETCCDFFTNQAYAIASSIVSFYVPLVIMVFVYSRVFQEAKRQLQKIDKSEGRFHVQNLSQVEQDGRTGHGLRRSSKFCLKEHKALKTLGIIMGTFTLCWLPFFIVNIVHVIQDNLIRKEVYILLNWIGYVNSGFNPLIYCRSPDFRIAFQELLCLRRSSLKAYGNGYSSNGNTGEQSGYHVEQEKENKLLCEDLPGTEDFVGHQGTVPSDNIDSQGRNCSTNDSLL
For `COc1ccc(Nc2ccc(CCNC[C@H](O)c3ccc(O)c(CO)c3)cc2)cc1-c1ccccc1`, the pEC50 is 8.40.
Turning to `COc1ccc(Nc2ccc(CCNC[C@H](O)c3ccc(O)c(NC=O)c3)cc2)cc1-c1ccccc1`, the negative-log EC50 (pEC50) was 9.10.
On to `COc1ccc(Nc2ccc(CCNC[C@H](O)c3ccc(O)c4[nH]c(=O)ccc34)cc2)cc1-c1ccccc1`, for which the pEC50 was 9.40.

In a further assay the test system is Cavia porcellus. Description: Inhibition of acetylcholine-induced bronchoconstriction in male guinea pig assessed as pulmonary resistance at 1 -100 ug/ml administered via nebulization for 10 mins measured after 1.5 hrs by plethysmograph. It counts as functional, organism-based.
For the compound `COc1ccc(Nc2ccc(CCNC[C@H](O)c3ccc(O)c4[nH]c(=O)ccc34)cc2)cc1-c1ccccc1`, the inhibition entry was “Active”.

For another assay, the system named is Cavia porcellus. Description: Inhibition of acetylcholine-induced bronchoconstriction in male guinea pig assessed as pulmonary resistance administered via nebulization for 10 mins measured after 72 hrs by plethysmograph. The class given is functional, organism-based. The method, boiled down: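 Guinea pigs dosed by nebulizer, 72 h before measurement. Pulmonary resistance measured in anesthetized, spontaneously breathing animals by head-out plethysmograph. Bronchoconstriction induced by increasing intravenous acetylcholine doses; PD2 is the ACh dose that doubles baseline resistance.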
As to `COc1ccc(Nc2ccc(CCNC[C@H](O)c3ccc(O)c4[nH]c(=O)ccc34)cc2)cc1-c1ccccc1`, the inhibition entry was “Dose-dependent effect”.

The species entered for another assay is Homo sapiens. Description: Selectivity ratio EC50 for human beta2 receptor to EC50 for human beta1 receptor. The method, boiled down:
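cAMP accumulation in whole cells overexpressing cloned human β2- or β1-adrenoceptor, measured by homogeneous radioimmunoassay. Selectivity is the ratio of agonist EC50s, β1 EC50/β2 EC50.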
On to `COc1ccc(Nc2ccc(CCNC[C@H](O)c3ccc(O)c(NC=O)c3)cc2)cc1-c1ccccc1`, for which the Ratio EC50 was determined as 75.
Same read-out and setting: to `COc1ccc(Nc2ccc(CCNC[C@H](O)c3ccc(O)c4[nH]c(=O)ccc34)cc2)cc1-c1ccccc1` belongs 56.

The next assay addresses T1, Beta-2 adrenergic receptor. Description: Agonist activity at human recombinant beta2 receptor assessed as cAMP accumulation by radioimmunoassay and cell based assay. It counts as functional.
Consider `COc1ccc(Nc2ccc(CCNC[C@H](O)c3ccc(O)c(CO)c3)cc2)cc1-c1ccccc1`, for which the negative-log EC50 (pEC50) is 9.30.
Take `COc1ccc(Nc2ccc(CCNC[C@H](O)c3ccc(O)c(NC=O)c3)cc2)cc1-c1ccccc1`: the negative logarithm of the EC50 (pEC50) was 9.90.
On the same count and under the same terms, to `COc1ccc(Nc2ccc(CCNC[C@H](O)c3ccc(O)c4[nH]c(=O)ccc34)cc2)cc1-c1ccccc1` belongs 9.90; to `OCc1cc(C(O)CNCCc2ccc(Br)cc2)ccc1O` (racemic), 7.60.
The same measure, in the same setting: under `OCc1cc(C(O)CNCCc2ccc(NCc3ccc(Cl)c(Cl)c3)cc2)ccc1O` (racemic) stands 5.80; under `OCc1cc(C(O)CNCCc2ccc(NCc3ccc4ccccc4c3)cc2)ccc1O` (racemic), 6.80.
The same measure, in the same setting: under `OCc1cc(C(O)CNCCc2ccc(N3CCC(c4ccccc4)CC3)cc2)ccc1O` (racemic) stands 6.40; under `OCc1cc(C(O)CNCCc2ccc(N3CCC(Cc4ccccc4)CC3)cc2)ccc1O` (racemic), 6.30; under `OCc1cc(C(O)CNCCc2ccc(N3CCC(CCCc4ccccc4)CC3)cc2)ccc1O` (racemic), 5.80.
Turning to `O=C(c1ccccc1)C1CCN(c2ccc(CCNCC(O)c3ccc(O)c(CO)c3)cc2)CC1` (racemic), the pEC50 is 5.90.
Still for that read-out and setting: under `OCc1cc(C(O)CNCCc2ccc(N3CCN(c4ccccc4)CC3)cc2)ccc1O` (racemic) stands 6.70; under `COc1ccc(CN2CCN(c3ccc(CCNCC(O)c4ccc(O)c(CO)c4)cc3)CC2)cc1` (racemic), 6.20.
`CC(=O)N1CCN(c2ccc(CCNCC(O)c3ccc(O)c(CO)c3)cc2)CC1` (racemic): the pEC50 was 5.00.
Consider `O=C(Cc1ccccc1)NC1CCN(c2ccc(CCNCC(O)c3ccc(O)c(CO)c3)cc2)CC1` (racemic), for which the negative logarithm of the EC50 (pEC50) is 6.00.
Still for that read-out and setting: under `OCc1cc(C(O)CNCCc2ccc(Nc3ccc(Oc4ccccc4)cc3)cc2)ccc1O` (racemic) stands 7.70.

The next assay deals with T1, Beta-2 adrenergic receptor. Description: Displacement of [3H]dihydroalprenolol from beta2 receptor (unknown origin) by liquid scintillation counting and cell based assay.
With `OCc1cc(C(O)CNCCc2ccc(Br)cc2)ccc1O` (racemic), the pKi was 4.50.
As for `OCc1cc(C(O)CNCCc2ccc(NCc3ccc(Cl)c(Cl)c3)cc2)ccc1O` (racemic), the negative logarithm of the Ki (pKi) is less than 5.00.
Still for that read-out and setting: under `OCc1cc(C(O)CNCCc2ccc(NCc3ccc4ccccc4c3)cc2)ccc1O` (racemic) stands less than 5.00; under `OCc1cc(C(O)CNCCc2ccc(N3CCC(c4ccccc4)CC3)cc2)ccc1O` (racemic), 4.90; under `OCc1cc(C(O)CNCCc2ccc(N3CCC(Cc4ccccc4)CC3)cc2)ccc1O` (racemic), 4.80.
Still for that read-out and setting: to `OCc1cc(C(O)CNCCc2ccc(N3CCC(CCCc4ccccc4)CC3)cc2)ccc1O` (racemic) belongs 3.70; to `O=C(c1ccccc1)C1CCN(c2ccc(CCNCC(O)c3ccc(O)c(CO)c3)cc2)CC1` (racemic), 4.40; to `OCc1cc(C(O)CNCCc2ccc(N3CCN(c4ccccc4)CC3)cc2)ccc1O` (racemic), 4.50.
Same read-out and setting: under `COc1ccc(CN2CCN(c3ccc(CCNCC(O)c4ccc(O)c(CO)c4)cc3)CC2)cc1` (racemic) stands less than 5.00.
Take `CC(=O)N1CCN(c2ccc(CCNCC(O)c3ccc(O)c(CO)c3)cc2)CC1` (racemic): the negative logarithm of the Ki (pKi) is less than 5.00.
Same read-out and setting: under `O=C(Cc1ccccc1)NC1CCN(c2ccc(CCNCC(O)c3ccc(O)c(CO)c3)cc2)CC1` (racemic) stands less than 5.00; under `OCc1cc(C(O)CNCCc2ccc(Nc3ccc(Oc4ccccc4)cc3)cc2)ccc1O` (racemic), 6.50.

Another assay deals with T2, Beta-1 adrenergic receptor (Homo sapiens, UniProt P08588). Description: Displacement of [3H]dihydroalprenolol from beta1 receptor (unknown origin) by liquid scintillation counting and cell based assay. Background: Displacement assays read how much labelled ligand stays bound in the presence of the test substance.
T2 sequence (P08588 whole entry): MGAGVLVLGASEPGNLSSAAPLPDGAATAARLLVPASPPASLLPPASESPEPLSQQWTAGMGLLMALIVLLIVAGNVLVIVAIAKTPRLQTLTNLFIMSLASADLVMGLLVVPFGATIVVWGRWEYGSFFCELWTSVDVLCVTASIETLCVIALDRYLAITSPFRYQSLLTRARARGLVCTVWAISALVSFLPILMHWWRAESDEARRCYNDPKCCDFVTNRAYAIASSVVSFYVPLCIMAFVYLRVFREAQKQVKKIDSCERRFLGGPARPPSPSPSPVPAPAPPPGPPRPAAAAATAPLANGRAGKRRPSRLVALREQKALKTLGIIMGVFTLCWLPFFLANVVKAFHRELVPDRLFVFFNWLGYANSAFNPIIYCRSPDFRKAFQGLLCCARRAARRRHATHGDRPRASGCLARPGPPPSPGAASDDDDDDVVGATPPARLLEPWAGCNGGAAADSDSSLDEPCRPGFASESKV
In the case of `OCc1cc(C(O)CNCCc2ccc(Br)cc2)ccc1O` (racemic), the pKi was less than 5.00.
The same measure, in the same setting: under `OCc1cc(C(O)CNCCc2ccc(NCc3ccc(Cl)c(Cl)c3)cc2)ccc1O` (racemic) stands less than 5.00; under `OCc1cc(C(O)CNCCc2ccc(NCc3ccc4ccccc4c3)cc2)ccc1O` (racemic), less than 5.00.
Same read-out and setting: under `OCc1cc(C(O)CNCCc2ccc(N3CCC(c4ccccc4)CC3)cc2)ccc1O` (racemic) stands less than 5.00; under `OCc1cc(C(O)CNCCc2ccc(N3CCC(Cc4ccccc4)CC3)cc2)ccc1O` (racemic), 4.10.
Same read-out and setting: under `OCc1cc(C(O)CNCCc2ccc(N3CCC(CCCc4ccccc4)CC3)cc2)ccc1O` (racemic) stands 3.90; under `O=C(c1ccccc1)C1CCN(c2ccc(CCNCC(O)c3ccc(O)c(CO)c3)cc2)CC1` (racemic), 3.90.
As for `OCc1cc(C(O)CNCCc2ccc(N3CCN(c4ccccc4)CC3)cc2)ccc1O` (racemic), the pKi was less than 5.00.
On to `COc1ccc(CN2CCN(c3ccc(CCNCC(O)c4ccc(O)c(CO)c4)cc3)CC2)cc1` (racemic), for which the pKi was less than 5.00.
Consider `CC(=O)N1CCN(c2ccc(CCNCC(O)c3ccc(O)c(CO)c3)cc2)CC1` (racemic), for which the pKi was less than 5.00.
For the compound `O=C(Cc1ccccc1)NC1CCN(c2ccc(CCNCC(O)c3ccc(O)c(CO)c3)cc2)CC1` (racemic), the negative-log Ki (pKi) was less than 5.00.
`OCc1cc(C(O)CNCCc2ccc(Nc3ccc(Oc4ccccc4)cc3)cc2)ccc1O` (racemic) gave a negative logarithm of the Ki (pKi) of 5.20.

The target of the next assay is Beta-2 adrenergic receptor (Cavia porcellus, UniProt Q8K4Z4). Description: Agonist activity at beta2 receptor in guinea pig trachea assessed as slow onset of inhibition of electrically stimulated contraction. The method, boiled down:
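Guinea pigs pretreated with 6-hydroxy-dopamine (200 mg/kg i.p.) 24 h before. Opened 5 mm tracheal rings between platinum electrodes in normal-K+ (4.7 mM) Krebs at 37 °C with 10 µM indomethacin, 1 µM choline, 3 µM guanethidine. Field stimulation: 9 V, 10 Hz, 1 ms pulses, 10 s train every 100 s. Resting tension 1 g, 1 h equilibration. Onset is the time to maximum effect at an EC80 concentration; slow is >30 min.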
Consider `COc1ccc(Nc2ccc(CCNC[C@H](O)c3ccc(O)c(CO)c3)cc2)cc1-c1ccccc1`, for which the negative-log EC50 (pEC50) was 8.70.
In the case of `COc1ccc(Nc2ccc(CCNC[C@H](O)c3ccc(O)c(NC=O)c3)cc2)cc1-c1ccccc1`, the pEC50 is 7.90.
With `COc1ccc(Nc2ccc(CCNC[C@H](O)c3ccc(O)c4[nH]c(=O)ccc34)cc2)cc1-c1ccccc1`, the negative-log EC50 (pEC50) is 8.70.

The next assay concerns the target T2, Beta-1 adrenergic receptor. Description: Agonist activity at human recombinant beta1 receptor assessed as cAMP accumulation by radioimmunoassay and cell based assay.
On to `COc1ccc(Nc2ccc(CCNC[C@H](O)c3ccc(O)c(NC=O)c3)cc2)cc1-c1ccccc1`, for which the negative logarithm of the EC50 (pEC50) is 8.00.
Same read-out and setting: to `COc1ccc(Nc2ccc(CCNC[C@H](O)c3ccc(O)c4[nH]c(=O)ccc34)cc2)cc1-c1ccccc1` belongs 8.10.

The next assay deals with Beta-3 adrenergic receptor (Homo sapiens, UniProt P13945). Description: Agonist activity at human recombinant beta3 receptor assessed as cAMP accumulation by radioimmunoassay and cell based assay.
Sequence of Beta-3 adrenergic receptor (P13945 whole entry): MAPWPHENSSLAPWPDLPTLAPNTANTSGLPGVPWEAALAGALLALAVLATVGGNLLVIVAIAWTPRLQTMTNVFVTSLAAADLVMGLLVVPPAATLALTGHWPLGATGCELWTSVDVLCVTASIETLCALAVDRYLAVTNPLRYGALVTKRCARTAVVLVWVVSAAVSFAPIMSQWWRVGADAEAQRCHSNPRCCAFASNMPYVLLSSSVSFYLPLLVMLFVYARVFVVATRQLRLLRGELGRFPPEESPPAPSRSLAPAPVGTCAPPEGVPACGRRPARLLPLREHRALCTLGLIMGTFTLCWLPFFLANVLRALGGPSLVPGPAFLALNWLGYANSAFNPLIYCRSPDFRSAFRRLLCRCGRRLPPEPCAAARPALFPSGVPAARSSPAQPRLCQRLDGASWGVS
As for `COc1ccc(Nc2ccc(CCNC[C@H](O)c3ccc(O)c(NC=O)c3)cc2)cc1-c1ccccc1`, the negative-log EC50 (pEC50) is 8.50.
Same read-out and setting: under `COc1ccc(Nc2ccc(CCNC[C@H](O)c3ccc(O)c4[nH]c(=O)ccc34)cc2)cc1-c1ccccc1` stands 7.90.

The next assay is filed under the species Homo sapiens. Description: Selectivity ratio EC50 for human beta2 receptor to EC50 for human beta3 receptor. The method, boiled down: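 cAMP accumulation in whole cells overexpressing cloned human β-adrenoceptor subtypes, measured by homogeneous radioimmunoassay (Flashplate). Reported as pEC50. Functional selectivity is the ratio of EC50 values (β3 EC50/β2 EC50 for β3; β1 EC50/β2 EC50 for β1).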
As to `COc1ccc(Nc2ccc(CCNC[C@H](O)c3ccc(O)c(NC=O)c3)cc2)cc1-c1ccccc1`, the Ratio EC50 worked out at 26.
As to `COc1ccc(Nc2ccc(CCNC[C@H](O)c3ccc(O)c4[nH]c(=O)ccc34)cc2)cc1-c1ccccc1`, the Ratio EC50 came to 100.

The species entered for the next assay is Homo sapiens. Description: Selectivity ratio Ki for beta1 receptor (unknown origin) to Ki for beta2 receptor (unknown origin).
Turning to `OCc1cc(C(O)CNCCc2ccc(N3CCC(Cc4ccccc4)CC3)cc2)ccc1O` (racemic), the Ratio Ki is 4.8.
Regarding `OCc1cc(C(O)CNCCc2ccc(N3CCC(CCCc4ccccc4)CC3)cc2)ccc1O` (racemic), the Ratio Ki was determined as 0.6.
The same measure, in the same setting: to `O=C(c1ccccc1)C1CCN(c2ccc(CCNCC(O)c3ccc(O)c(CO)c3)cc2)CC1` (racemic) belongs 3.4; to `OCc1cc(C(O)CNCCc2ccc(Nc3ccc(Oc4ccccc4)cc3)cc2)ccc1O` (racemic), 16.

(Values after ChEMBL document CHEMBL3286330, “Multivalent design of long-acting β(2)-adrenoceptor agonists incorporating biarylamines” (Bioorg Med Chem Lett, 2014).)
